Experimental data taken from the RNAGym collection of RNA variant scans (doi:10.1002/anie.201605470).

B1: Osa-1-4 twister ribozyme (parent)
chain: CCGCCUAACACUGCCAAUGCCGGUCCCAAGCCCGGAUAAAAGUGGAGGGGGCGG

Variants of: B1
Assay: self-cleavage, relative activity (ratio to wild type); higher = more cleavage; co-transcriptional
Method in brief: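 The 48 positions downstream of the cleavage site in a 54-nucleotide Oryza sativa twister ribozyme template were synthesised at 97 % wild-type base and 1 % of each other base. The template was transcribed in vitro at 37 °C for 2 h, with self-cleavage allowed during transcription. Reads with or without upstream sequence after deep sequencing marked cleavage status, and relative activity is fraction cleaved normalised to wild type.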

Variant	self-cleavage
CCGCCUAACACGGCCAAUGCCGGUCCCAAGCCCGGAUAAAAGUGGAGUGGGCGG [G48U U12G]	0.05
CCGCCUAACACCGCCAAUGCCGGUCCCAAGCCCGGAUAAAAGUGGAGUGGGCGG [G48U U12C]	0.04
CCGCCUAACACAGCCAAUGCCGGUCCCAAGCCCGGAUAAAAGUGGAGUGGGCGG [G48U U12A]	0.07
CCGCCUAACACCGCCAAUGCCGGUCCCAAGCCCGGAUAAAAGUGGAGGCGGCGG [G49C U12C]	0.04
CCGCCUAACACAGCCAAUGCCGGUCCCAAGCCCGGAUAAAAGUGGAGGCGGCGG [G49C U12A]	0.08
CCGCCUAACACGGCCAAUGCCGGUCCCAAGCCCGGAUAAAAGUGGAGGCGGCGG [G49C U12G]	0.06
CCGCCUAACACUGCCAAUGCCGGUCCCAAGCCCGGAUAAAAGUGGAGUCGGCGG [G48U G49C]	0.03
CCGCCUAACACUGCCAAUGCCGGUCCCAAGCCCGGAUAAAAGUGGAGUAGGCGG [G48U G49A]	0.04
CCGCCUAACACUGCCAAUGCCGGUCCCAAGCCCGGAUAAAAGUGGAGUUGGCGG [G48U G49U]	0.05
CCGCCUAACACUGCCAAUGCCGGUCCCAAGCCCGGAUAAAAGUGGAGUGGGCGG [G48U]	0.1
CCGCCUAACACUGCCAAUGCCGGUCCCAAGCCCGGAUAAAAGUGGAGGCGACGG [G49C G51A]	0.12
CCGCCUAACACUGCCAAUGCCGGUCCCAAGCCCGGAUAAAAGUGGAGGCGCCGG [G49C G51C]	0.04
CCGCCUAACACUGCCAAUGCCGGUCCCAAGCCCGGAUAAAAGUGGAGGCGUCGG [G49C G51U]	0.08
CCGCCUAACACUGCCAAUGCCGGACCCAAGCCCGGAUAAAAGUGGAGGCGGCGG [G49C U24A]	0.03
CCGCCUAACACUGCCAAUGCCGGCCCCAAGCCCGGAUAAAAGUGGAGGCGGCGG [G49C U24C]	0.05
CCGCCUAACACUGCCAAUGCCGGGCCCAAGCCCGGAUAAAAGUGGAGGCGGCGG [G49C U24G]	0.01
CCGCCUAACACUGCCAAUGCCGGUCCCAAGCCCGGAUAAAAGUGGAGGAGGCGU [G49A G54U]	0.39
CCGCCUAACACUGCCAAUGCCGGUCCCAAGCCCGGAUAAAAGUGGAGGAGGCGA [G49A G54A]	0.15
CCGCCUAACACUGCCAAUGCCGGUCCCAAGCCCGGAUAAAAGUGGAGGAGGCGC [G49A G54C]	0.11
CCGCCUAACACUGCCAAUGCCGGUCCCAAGCCCGGAAAAAAGUGGAGCGGGCGG [G48C U37A]	0.08
CCGCCUAACACUGCCAAUGCCGGUCCCAAGCCCGGACAAAAGUGGAGCGGGCGG [G48C U37C]	0.1
CCGCCUAACACUGCCAAUGCCGGUCCCAAGCCCGGAGAAAAGUGGAGCGGGCGG [G48C U37G]	0.16
CCGCCUAACACUGCCAAUGCCGGUCCCAAGCCCGGAUAAAAGUGGAGGAGGCGG [G49A]	0.26
CCGCCUAACACUGCCAAUGCCGGUCCCAAGCCCGGAUAAAAGUGGAGGCGGCGG [G49C]	0.07

Variant	self-cleavage
CCGCCUAACACUGCCAAUGCCGGUCCCAAGCCCGGAUAAAAGUGGAGGUGGCGG [G49U]	0.23
CCGCCUAACACUGCCAAUGCCGGUCCCAAGCCCGGAUAAAAGUGGAGGAGGCAG [G49A G53A]	0.11
CCGCCUAACACUGCCAAUGCCGGUCCCAAGCCCGGAUAAAAGUGGAGGAGGCCG [G49A G53C]	0.05
CCGCCUAACACUGCCAAUGCCGGUCCCAAGCCCGGAUAAAAGUGGAGGAGGCUG [G49A G53U]	0.09
CCGCCUAACACUGCCAAUGCCGGUCCCAAGCCCGGAUAAAAGUGGAGGAGACGG [G49A G51A]	0.33
CCGCCUAACACUGCCAAUGCCGGUCCCAAGCCCGGAUAAAAGUGGAGGAGCCGG [G49A G51C]	0.09
CCGCCUAACACUGCCAAUGCCGGUCCCAAGCCCGGAUAAAAGUGGAGGAGUCGG [G49A G51U]	0.15
CCGCCUAACACUGCCAACGCCGGUCCCAAGCCCGGAUAAAAGUGGAGUGGGCGG [G48U U18C]	0.08
CCGCCUAACACUGCCAAGGCCGGUCCCAAGCCCGGAUAAAAGUGGAGUGGGCGG [G48U U18G]	0.13
CCGCCUAACACUGCCAAAGCCGGUCCCAAGCCCGGAUAAAAGUGGAGUGGGCGG [G48U U18A]	0.07
CCGCCUAACACUGCCAAAGCCGGUCCCAAGCCCGGAUAAAAGUGGAGGAGGCGG [G49A U18A]	0.16
CCGCCUAACACUGCCAACGCCGGUCCCAAGCCCGGAUAAAAGUGGAGGAGGCGG [G49A U18C]	0.16
CCGCCUAACACUGCCAAGGCCGGUCCCAAGCCCGGAUAAAAGUGGAGGAGGCGG [G49A U18G]	0.29
CCGCCUAACACUGCCAAUGCCGGUCCCAAGCCCGGAUAAAAGCGGAGUGGGCGG [G48U U43C]	0.05
CCGCCUAACACUGCCAAUGCCGGUCCCAAGCCCGGAUAAAAGGGGAGUGGGCGG [G48U U43G]	0.04
CCGCCUAACACUGCCAAUGCCGGUCCCAAGCCCGGAUAAAAGAGGAGUGGGCGG [G48U U43A]	0.05
CCGCCUAACACUGCCAAUGCCGGUCCCAAGCCCGGAUAAAAGAGGAGCGGGCGG [G48C U43A]	0.08
CCGCCUAACACUGCCAAUGCCGGUCCCAAGCCCGGAUAAAAGCGGAGCGGGCGG [G48C U43C]	0.07
CCGCCUAACACUGCCAAUGCCGGUCCCAAGCCCGGAUAAAAGGGGAGCGGGCGG [G48C U43G]	0.07
CCGCCUAACACUGCCAAUGCCGGUCCCAAGCCCGGACAAAAGUGGAGUGGGCGG [G48U U37C]	0.09
CCGCCUAACACUGCCAAUGCCGGUCCCAAGCCCGGAAAAAAGUGGAGUGGGCGG [G48U U37A]	0.05
CCGCCUAACACUGCCAAUGCCGGUCCCAAGCCCGGAGAAAAGUGGAGUGGGCGG [G48U U37G]	0.11
CCGCCUAACACUGCCAAUGCCGGUCCCAAGCCCGGAUAAAAGUGGAGGCGGCUG [G49C G53U]	0.05
CCGCCUAACACUGCCAAUGCCGGUCCCAAGCCCGGAUAAAAGUGGAGGCGGCAG [G49C G53A]	0.06
